This passage reports IC50 results from ChEMBL document CHEMBL1154747, “Synthesis and cytotoxic evaluation of beta-alkyl or beta-aryl-delta-methyl-alpha-methylene-delta-lactones. Comparison with the corresponding gamma-lactones” (Eur J Med Chem, 2010).

One may read the IC50 as the point on the concentration scale where inhibition reaches its midpoint. A lower IC50 goes with inhibition by little substance.

What all share (assay type): functional, cell-based
One assay concerns NALM-6. In words: Cytotoxicity against human NALM6 cells after 48 hrs by MTT assay. The note with it: NALM-6, 48 h. In a few lines: (§1)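 HL-60 (promyelocytic) and NALM-6 (lymphoblastic) human leukemia cells in RPMI 1640 with 10% heat-inactivated FBS, streptomycin/penicillin, 37 °C, 5% CO2; exponentially growing cells seeded 8 × 10^3/well. Compounds from fresh DMSO stocks diluted in medium, 10^-7 to 10^-3 M, 46 h, then MTT 2 h; formazan dissolved in 20% SDS/50% DMF pH 4.7, A562/630. IC50 from concentration-response curves, ≥3 experiments.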
In general terms: Formazan colour is commonly taken as a measure of viable cells.

In the next assay the test system is L1210. In words: Cytotoxicity against mouse L1210 cells after 48 hrs by MTT assay. The note with it: L1210, 48 h. In a few lines: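 Mouse L-1210 leukemia cells in RPMI 1640 with 10% FCS, gentamycin 50 µg/mL and 0.02 M HEPES; seeded at 1.5 × 10^3 cells/mL, drug added after 24 h, then 48 h further incubation. Cell number relative to untreated control by tetrazolium dye method; IC50 from concentration-survival curves by non-linear (quasi-Newton) fitting, mean of at least three experiments.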

In a further assay the test system is HL-60. In words: Cytotoxicity against human HL60 cells after 48 hrs by MTT assay. The note with it: HL-60, 48 h. In a few lines: as §1

Take `C=C1C(=O)O[C@H](C)[C@@H]1c1ccc2c(c1)OCO2` (relative stereo): the IC50 in the assay on NALM-6 is 4.7 µM; in the assay with L1210, 1.4 µM; in the assay with HL-60, 33.3 µM.

Regarding `C=C1C(=O)O[C@@H](C)[C@@H]1c1ccc(C)cc1` (relative stereo), the figures for the IC50 in the assay with NALM-6, with L1210 and in the assay on HL-60 were 4.39 µM, 1.5 µM and 5.01 µM, respectively.

On to `C=C1C(=O)OC(C)CC1c1ccc2c(c1)OCO2` (stereo not drawn), for which the IC50 with NALM-6 turned out to be 5.46 µM; in the assay on L1210 it was 7 µM; in the assay with HL-60, 5.52 µM.

With `C=C1C(=O)OC(C)CC1c1ccc(Br)cc1` (stereo not drawn), the IC50 is 4.51 µM in the assay on NALM-6, 1.75 µM with L1210 and 4.77 µM with HL-60.

`C=C1C(=O)OC(C)CC1c1ccccc1OC` (stereo not drawn): the IC50 in the assay on NALM-6 came out at 6.26 µM; in the assay with L1210 it was 2.1 µM; with HL-60 it was 6.44 µM.

Consider `C=C1C(=O)O[C@H](C)[C@@H]1c1ccc([N+](=O)[O-])cc1`, for which the IC50 with NALM-6 worked out at 3.77 µM; in the assay with L1210, 1.9 µM; with HL-60, 21.7 µM.

For `C=C1C(=O)OC(C)CC1C1CCCCC1` (stereo not drawn), the IC50 with NALM-6 is 15.8 µM; in the assay with L1210, 13 µM; in the assay with HL-60 it was 40.6 µM.

Take `C=C1C(=O)O[C@@H](C)[C@@H]1c1ccc(OC)cc1` (relative stereo): the IC50 is 5.42 µM in the assay with NALM-6, 1.95 µM in the assay on L1210 and 5.56 µM with HL-60.

`C=C1C(=O)O[C@@H](C)[C@@H]1c1ccc(Br)cc1` (relative stereo): the results for the IC50 with NALM-6, with L1210 and with HL-60 were 1.1 µM, 0.58 µM and 6.66 µM, respectively.

For `C=C1C(=O)O[C@H](C)[C@@H]1c1ccc(OC)cc1` (relative stereo), the IC50 in the assay with NALM-6 came to 5.59 µM; in the assay with L1210, 4.4 µM; with HL-60, 4.82 µM.

For the compound `C=C1C(=O)O[C@H](C)[C@@H]1c1ccc(C)cc1` (relative stereo), the IC50 in the assay on NALM-6 worked out at 5.97 µM; with L1210, 5.5 µM; with HL-60, 5.62 µM.

With `C=C1C(=O)O[C@@H](C)[C@@H]1c1ccc2c(c1)OCO2` (relative stereo), the figures for the IC50 in the assay with NALM-6, with L1210 and in the assay on HL-60 were 5 µM, 0.8 µM and 5.35 µM, respectively.

Turning to `C=C1C(=O)OC(C)CC1C(C)C` (stereo not drawn), the IC50 with NALM-6 is 56.4 µM; with L1210, 44.4 µM; in the assay on HL-60, 61.2 µM.

Regarding `C=C1C(=O)O[C@H](C)[C@@H]1c1ccc(Br)cc1` (relative stereo), the IC50 with NALM-6 was determined as 4.25 µM; in the assay with L1210, 7.8 µM; in the assay on HL-60, 4.28 µM.

`C=C1C(=O)OC(C)CC1c1ccc([N+](=O)[O-])cc1` (stereo not drawn): the results for the IC50 in the assay on NALM-6, in the assay on L1210 and in the assay with HL-60 were 3.42 µM, 1.2 µM and 6.12 µM, respectively.

On to `C=C1C(=O)OC(C)CC1c1ccc(OC)cc1` (stereo not drawn), for which the IC50 was 5.76 µM in the assay on NALM-6, 0.8 µM in the assay on L1210 and 5.95 µM in the assay on HL-60.
